Source: PubChem BioAssay
NPY2 pot ag – potentiators or agonists of human neuropeptide Y receptor Y2. hit rate 0.45% among 220,000. P49146. cells expressing NPY-Y2, potentiator/agonist read-out. activation, % at 3.6 µM. AID 1359; in the data active = activation above about 27%;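 also: cells stimulated with NPY near EC25 plus isoproterenol at EC100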
WT yeast gro inh – growth inhibition of WT yeast, mitochondrial fusion screen; hit rate 2.1% among 190,000; inhibition, % at 10 µM; mitochondrial fusion phenotypic screen, WT strain; AID 1362; in the data active = inhibition above about 58%; tested in S. cerevisiae
RAM inhibit – blocks the yeast RAM network; hit rate 1.8% among 190,000; inhibition, % at 50 µM; S. cerevisiae dse1pr::URA3 reporter, 5-FOA growth OD615, 2 d; analog-sensitive cbk1-as2 kinase mutant strain;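 active = inhibition above a set limit, 3 SD over mean compound inhibition, cut at about 8.4% in these data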;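 also: inhibition rescues growth on 5-FOA so higher OD means more RAM inhibition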
NPY1 pot ag – potentiates or activates human NPY-Y1 receptor | P25929 | NPY-Y1 expressing cells, potentiator/agonist activation | activation, % at 3.6 µM | hit rate 0.37% among 220,000; in the data active = activation above about 33%, passing the limit was not always enough;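 also: cells stimulated with NPY at EC10 then isoproterenol at EC100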
Target sequence (P25929 whole entry, looked up): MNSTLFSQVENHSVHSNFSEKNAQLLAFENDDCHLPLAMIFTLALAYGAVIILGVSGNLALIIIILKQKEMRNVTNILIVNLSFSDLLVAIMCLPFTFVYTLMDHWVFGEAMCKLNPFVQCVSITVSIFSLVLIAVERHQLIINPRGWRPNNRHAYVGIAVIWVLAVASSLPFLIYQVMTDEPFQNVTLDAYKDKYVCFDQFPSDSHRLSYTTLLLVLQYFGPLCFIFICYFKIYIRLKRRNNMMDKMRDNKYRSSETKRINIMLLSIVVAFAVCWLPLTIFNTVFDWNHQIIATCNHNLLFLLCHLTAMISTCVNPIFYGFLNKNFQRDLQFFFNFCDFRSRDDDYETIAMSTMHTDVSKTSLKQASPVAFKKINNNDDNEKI
NPY Y2 blocker – NPY-Y2 (human) receptor antagonism | P49146 | NPY-Y2 expressing cells, antagonist mode | inhibition, % at 2.7 µM | hit rate 0.99% among 140,000 | AID 793; in the data active = inhibition above about 17%
NPY-Y1 antag – NPY-Y1 (human) receptor antagonism; hit rate 1% among 200,000; AID 1040; HEK293-CNG Y1 cells, membrane potential fluorescence; NPY at EC95, then isoproterenol; inhibition, % at 3.6 µM;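 active = inhibition above the campaign mean inhibition of all tested compounds plus 3 SD, cut at about 20% in these data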
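Assay system: HEK293 Y1/CNG channel cell line; Doses: single compound dose of 3.6 µM, 0.4% DMSO; Timing: dye 3 h, compound 60 min room temperature, stimulation 45 min; Technique: Membrane-potential fluorescent dye readout; Measure: % inhibition of NPY effect.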
A number is an active result; - = inactive; . = no result given. A selection: hits, their analogues and other compounds. The true share with any hit is near 4.9%.

SMILES	NPY2 pot ag	WT yeast gro inh	RAM inhibit	NPY1 pot ag	NPY Y2 blocker	NPY-Y1 antag
Nc1ccc(C(=O)Oc2ccc([N+](=O)[O-])cc2)c(O)c1	-	.	.	-	.	.
CCOc1ccc(NC(=S)N(CCCN2CCCC2)Cc2cccn2Cc2ccc(Cl)cc2)cc1	-	71	-	-	.	-
COc1ccc(F)cc1C(=O)C1CCCN(Cc2cccn2-c2cccnc2)C1 (configuration not stated)	-	-	-	-	.	-
CCOc1ccc(NC(=O)C(=O)NCc2ccncc2)cc1	-	-	-	-	.	-
CN=c1scc(-c2cccs2)n1/N=C/c1ccc(O)c(O)c1O	-	-	-	-	-	-
CC1C(=O)C(C)C(c2ccc3c(c2)OCO3)NC1c1ccc2c(c1)OCO2 (configuration not stated)	-	-	-	-	-	-
OCCC1CN(Cc2cccn2-c2ccccn2)CCN1C1CCCC1 (configuration not stated)	-	-	-	-	.	-
CCOC(=O)C1=NN(c2ccccc2)C2(S1)SC(C(C)=O)=C(C)N2c1ccccc1 (configuration not stated)	-	72	-	-	-	-
Cc1ccc(NC2=C(Cl)C(=O)c3ccccc3C2=O)cc1	-	-	-	-	-	-
O=C(CN1CCN(c2ccccn2)CC1)Nc1ccc(Cl)c(C(F)(F)F)c1	-	-	-	-	-	-
Cc1nn(C(C)(C)C)c(OC(=O)c2ccc3c(c2)OCO3)c1S(=O)(=O)c1ccccc1	-	-	-	-	-	-
CCN1C(=O)CSc2ccc(C(=O)NCc3ccccc3OC)cc21	-	-	-	-	-	-
COc1ccc(NC(=O)O/N=C2/CCCc3ccc(OC)cc32)cc1	-	-	-	98.5	-	-
O=c1cc(CN2CCN(C/C=C/c3ccccc3)CC2)c2cc(O)c(-c3ccccc3)cc2o1	-	84	-	-	-	-
COCCCn1c(SCc2nc3ccccc3c(=O)[nH]2)nc2ccccc2c1=O	-	-	9.5	-	-	-
COc1ccc(NC(=O)c2scc(S(=O)(=O)C(C)C)c2N)cc1	-	.	.	-	.	.
CC1(C)Cc2c(C#N)c(N3CCOCC3)nc(Cc3ccccc3)c2CO1	-	-	11.0	-	-	-
CN(CCO)c1cc(NCCCN2CCC(Cc3ccccc3)CC2)c2nonc2c1[N+](=O)[O-]	29	-	-	51	.	-
COc1ccc(OC)c(Nc2nc(-c3sc(NC(=O)c4ccccc4)nc3C)cs2)c1	-	-	-	-	-	-
COc1ccc([N+](=O)[O-])cc1NC(=O)CSCc1ccc(Br)cc1	-	-	11	-	-	-
O=C(NCc1ccco1)/C(=C\c1cccs1)NC(=O)c1ccsc1	-	-	-	-	-	-
O=C(OCC#CCSc1nnc(-c2ccc(Br)cc2)o1)c1ccco1	-	-	10	-	-	-
Cc1ccc(C2c3c(oc4ccccc4c3=O)C(=O)N2c2nnc(C)s2)o1 (configuration not stated)	-	.	.	-	-	-
COc1ccccc1N1CCN(CC(=O)Nc2ccc(Cl)c(C(F)(F)F)c2)CC1	-	58	-	-	-	-
O=C(CSc1nc(-c2ccco2)cc(C(F)(F)F)n1)Nc1ccc2c(c1)CCC2	-	-	8.5	-	-	-
SMILES	NPY2 pot ag	WT yeast gro inh	RAM inhibit	NPY1 pot ag	NPY Y2 blocker	NPY-Y1 antag
COc1ccc(C(CCNCc2ccc(F)cc2)c2ccc(F)cc2)cc1 (configuration not stated)	-	59	-	-	-	-
Cn1nccc1C(=O)OCC(=O)Nc1nc(-c2ccccc2)cs1	-	-	9.4	-	-	-
Cc1cccc(C)c1Nc1c(-c2ccsc2)nc2ncccn12	59	-	-	46	-	-
COc1cc(OC)c(NC(=S)Nc2cccc(C(C)=O)c2)cc1Cl	-	-	-	-	-	-
COc1cccc(-c2nc3n(n2)C(c2ccc4c(c2)OCO4)C(C(N)=O)=C(C)N3)c1 (configuration not stated)	-	-	10	-	-	-
O=S(=O)(Nc1cccc(-c2nc3cccnc3s2)c1)c1ccc2c(c1)OCCO2	-	68	-	-	-	-
O=C(C1CCC1)N1CCc2cc(S(=O)(=O)NCC3COc4ccccc4O3)ccc21 (configuration not stated)	-	-	-	-	20	24
CCOC(=O)c1cc(C#N)c(SCc2ccc(C#N)cc2)nc1C	-	-	10.3	-	-	-
COc1ccc(-c2csc3nc(-c4cccnc4)nc(Cl)c23)cc1OC	-	63	-	-	-	-
